Measured values from different studies.
Lines come from different studies, so protocols differ.
Matrix: Caco-2

Compound | tested at | time | pH | measurement | value
C[C@H]1O[C@@H](O[C@H]2[C@@H](O)C[C@H](O[C@H]3[C@@H](O)C[C@H](O[C@H]4CC[C@@]5(C)[C@H](CC[C@@H]6[C@@H]5C[C@@H](O)[C@]5(C)[C@@H](C7=CC(=O)OC7)CC[C@]65O)C4)O[C@@H]3C)O[C@@H]2C)C[C@H](O)[C@@H]1O |  |  | pH 7.4 | Papp A→B | 1.4 ×10⁻⁶ cm/s
CC(=O)c1c(C)c2cnc(Nc3ccc(C4CCN(CCS(C)(=O)=O)CC4)cn3)nc2n(C2CCCC2)c1=O | 10 µM |  |  | Papp A→B | 15.4 ×10⁻⁶ cm/s
CC(C)NCC(O)COc1cccc2ccccc12 (centres unmarked) | 10 µM | 2 h | pH 7.4 | Papp B→A | 19.5 ×10⁻⁶ cm/s
O=c1c2cc(Cl)c(CO)cc2[nH]c(=S)n1Cc1cncnc1 | 10 µM | 90 min | pH 7.4 | Papp B→A | 27 ×10⁻⁶ cm/s
C/C=C1/CN2CC[C@@]34c5cc(O)ccc5N(C)[C@]35OC[C@@]4(C(=O)OC)[C@H]1C[C@H]25 | 10 µM | 2 h | pH 7.4 | Papp A→B | 28.2 ×10⁻⁶ cm/s
CC(C)NCC(O)COc1cccc2ccccc12 (centres unmarked) |  |  | pH 7.4 | Papp B→A | 4.2 ×10⁻⁶ cm/s
O=C1CCC(N2Cc3c(ccc4c3OCC43CCN(Cc4ccccc4)CC3)C2=O)C(=O)N1 (centres unmarked) | 10 µM | 2 h |  | Papp | 19 ×10⁻⁶ cm/s
CC(c1cncnc1)n1c(=S)[nH]c2ccc(Cl)cc2c1=O (centres unmarked) | 10 µM | 90 min | pH 7.4 | Papp A→B | 45.7 ×10⁻⁶ cm/s
